Data reported in ChEMBL document CHEMBL4689842, “EUbOPEN Chemogenomics Library wave 1” (2021).

Key:
Fibroblast = assay: Incucyte cell viability with human fibroblast; format: toxicity, cell-based; conditions: 10 µM, compound concentration 10 uM; further: filed as whole numbers so only -1 and 0 and 1 occur
HEK-293T = assay: Multiplex assay against HEK293T; format: toxicity, cell-based; conditions: human;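 on Population Tubulin-Different-Phenotype (%): share of the cells with healthy nuclei that show this phenotype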
How it was run: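 Live cells carried four stains from seeding: Hoechst33342, BioTracker Green Microtubule Cytoskeleton Dye, MitoTracker Red and Annexin V Alexa Fluor 680. They were imaged on a CQ1 microscope at 37°C and 5% CO2 after compound addition. Using CellPathfinder machine-learning gating, cells were split into Hoechst high-intensity objects or normal cells, normal cells into healthy, pyknosed or fragmented nuclei, and pyknosed cells into mitotic or apoptotic; tubulin, mitochondrial-mass and membrane-permeability phenotypes are per cents of healthy-nucleus cells.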

[1] = 12 h, 1 µM, compound concentration 1 uM, replicate 1
[2] = 12 h, 1 µM, compound concentration 1 uM, replicate 2
[3] = 12 h, 10 µM, compound concentration 10 uM, replicate 1
[4] = 12 h, 10 µM, compound concentration 10 uM, replicate 2
[5] = 24 h, 1 µM, compound concentration 1 uM, replicate 1
[6] = 24 h, 1 µM, compound concentration 1 uM, replicate 2
[7] = 24 h, 10 µM, compound concentration 10 uM, replicate 1
[8] = 24 h, 10 µM, compound concentration 10 uM, replicate 2
[9] = 48 h, 1 µM, compound concentration 1 uM, replicate 1
[10] = 48 h, 1 µM, compound concentration 1 uM, replicate 2
[11] = 48 h, 10 µM, compound concentration 10 uM, replicate 1
[12] = 48 h, 10 µM, compound concentration 10 uM, replicate 2

N#Cc1cccc(C(=O)Nc2cc(-c3ccccc3)nn2-c2ccccc2)c1
Growth Rate (Fibroblast; 0 h, replicate number 1, timepoint 0 hours): 0 | Growth Rate (Fibroblast; 6 h, replicate number 1, timepoint 6 hours): 0 | Growth Rate (Fibroblast; 12 h, replicate number 1, timepoint 12 hours): 0 | Growth Rate (Fibroblast; 18 h, replicate number 1, timepoint 18 hours): 0 | Growth Rate (Fibroblast; 18 h, replicate number 2, timepoint 18 hours): 1 | Growth Rate (Fibroblast; 24 h, replicate number 1, timepoint 24 hours): 0 | Growth Rate (Fibroblast; 24 h, replicate number 2, timepoint 24 hours): 1 | Population Apoptotic (%) (HEK-293T; [1]): 48% | Population Healthy Nuclei (%) (HEK-293T; [1]): 41% | Population Hoechst High Intensity Objects (%) (HEK-293T; [1]): 13% | Population Membrane Permeable-Phenotype (%) (HEK-293T; [1]): 2% | Population Mitochondria Different-Phenotype (%) (HEK-293T; [1]): 85% | Population Mitotic Cells (%) (HEK-293T; [1]): 51% | Population Normal (%) (HEK-293T; [1]): 86% | Population Pyknosed Nuclei (%) (HEK-293T; [1]): 49% | Population Tubulin-Different-Phenotype (%) (HEK-293T; [1]): 64% | Total Cell Count (HEK-293T; [1]): 315 | Population Apoptotic (%) (HEK-293T; [2]): 16% | Population Fragmented Nuclei (%) (HEK-293T; [2]): 8% | Population Healthy Nuclei (%) (HEK-293T; [2]): 42% | Population Hoechst High Intensity Objects (%) (HEK-293T; [2]): 6% | Population Membrane Permeable-Phenotype (%) (HEK-293T; [2]): 18% | Population Mitochondria Different-Phenotype (%) (HEK-293T; [2]): 23% | Population Mitotic Cells (%) (HEK-293T; [2]): 83% | Population Normal (%) (HEK-293T; [2]): 93% | Population Pyknosed Nuclei (%) (HEK-293T; [2]): 48% | Population Tubulin-Different-Phenotype (%) (HEK-293T; [2]): 45% | Total Cell Count (HEK-293T; [2]): 182 | Population Apoptotic (%) (HEK-293T; [3]): 73% | Population Fragmented Nuclei (%) (HEK-293T; [3]): 8% | Population Healthy Nuclei (%) (HEK-293T; [3]): 33% | Population Hoechst High Intensity Objects (%) (HEK-293T; [3]): 14% | Population Membrane Permeable-Phenotype (%) (HEK-293T; [3]): 5% | Population Mitochondria Different-Phenotype (%) (HEK-293T; [3]): 97% | Population Mitotic Cells (%) (HEK-293T; [3]): 26% | Population Normal (%) (HEK-293T; [3]): 86% | Population Pyknosed Nuclei (%) (HEK-293T; [3]): 57% | Total Cell Count (HEK-293T; [3]): 300 | Population Apoptotic (%) (HEK-293T; [4]): 45% | Population Fragmented Nuclei (%) (HEK-293T; [4]): 5% | Population Healthy Nuclei (%) (HEK-293T; [4]): 25% | Population Hoechst High Intensity Objects (%) (HEK-293T; [4]): 5% | Population Membrane Permeable-Phenotype (%) (HEK-293T; [4]): 14% | Population Mitochondria Different-Phenotype (%) (HEK-293T; [4]): 73% | Population Mitotic Cells (%) (HEK-293T; [4]): 54% | Population Normal (%) (HEK-293T; [4]): 94% | Population Pyknosed Nuclei (%) (HEK-293T; [4]): 68% | Population Tubulin-Different-Phenotype (%) (HEK-293T; [4]): 100% | Total Cell Count (HEK-293T; [4]): 174 | Population Apoptotic (%) (HEK-293T; [5]): 45% | Population Fragmented Nuclei (%) (HEK-293T; [5]): 9% | Population Healthy Nuclei (%) (HEK-293T; [5]): 37% | Population Hoechst High Intensity Objects (%) (HEK-293T; [5]): 12% | Population Membrane Permeable-Phenotype (%) (HEK-293T; [5]): 4% | Population Mitochondria Different-Phenotype (%) (HEK-293T; [5]): 61% | Population Mitotic Cells (%) (HEK-293T; [5]): 54% | Population Normal (%) (HEK-293T; [5]): 87% | Population Pyknosed Nuclei (%) (HEK-293T; [5]): 53% | Population Tubulin-Different-Phenotype (%) (HEK-293T; [5]): 51% | Total Cell Count (HEK-293T; [5]): 328 | Population Apoptotic (%) (HEK-293T; [6]): 12% | Population Fragmented Nuclei (%) (HEK-293T; [6]): 6% | Population Healthy Nuclei (%) (HEK-293T; [6]): 53% | Population Hoechst High Intensity Objects (%) (HEK-293T; [6]): 4% | Population Membrane Permeable-Phenotype (%) (HEK-293T; [6]): 14% | Population Mitochondria Different-Phenotype (%) (HEK-293T; [6]): 21% | Population Mitotic Cells (%) (HEK-293T; [6]): 88% | Population Normal (%) (HEK-293T; [6]): 95% | Population Pyknosed Nuclei (%) (HEK-293T; [6]): 39% | Population Tubulin-Different-Phenotype (%) (HEK-293T; [6]): 45% | Total Cell Count (HEK-293T; [6]): 200 | Population Apoptotic (%) (HEK-293T; [7]): 65% | Population Fragmented Nuclei (%) (HEK-293T; [7]): 7% | Population Healthy Nuclei (%) (HEK-293T; [7]): 27% | Population Hoechst High Intensity Objects (%) (HEK-293T; [7]): 15% | Population Membrane Permeable-Phenotype (%) (HEK-293T; [7]): 4% | Population Mitochondria Different-Phenotype (%) (HEK-293T; [7]): 97% | Population Mitotic Cells (%) (HEK-293T; [7]): 34% | Population Normal (%) (HEK-293T; [7]): 84% | Population Pyknosed Nuclei (%) (HEK-293T; [7]): 65% | Population Tubulin-Different-Phenotype (%) (HEK-293T; [7]): 95% | Total Cell Count (HEK-293T; [7]): 309 | Population Apoptotic (%) (HEK-293T; [8]): 67% | Population Fragmented Nuclei (%) (HEK-293T; [8]): 5% | Population Healthy Nuclei (%) (HEK-293T; [8]): 31% | Population Hoechst High Intensity Objects (%) (HEK-293T; [8]): 4% | Population Membrane Permeable-Phenotype (%) (HEK-293T; [8]): 8% | Population Mitochondria Different-Phenotype (%) (HEK-293T; [8]): 84% | Population Mitotic Cells (%) (HEK-293T; [8]): 33% | Population Normal (%) (HEK-293T; [8]): 95% | Population Pyknosed Nuclei (%) (HEK-293T; [8]): 62% | Population Tubulin-Different-Phenotype (%) (HEK-293T; [8]): 100% | Total Cell Count (HEK-293T; [8]): 167 | Population Apoptotic (%) (HEK-293T; [9]): 46% | Population Fragmented Nuclei (%) (HEK-293T; [9]): 11% | Population Healthy Nuclei (%) (HEK-293T; [9]): 49% | Population Hoechst High Intensity Objects (%) (HEK-293T; [9]): 15% | Population Membrane Permeable-Phenotype (%) (HEK-293T; [9]): 4% | Population Mitochondria Different-Phenotype (%) (HEK-293T; [9]): 29% | Population Mitotic Cells (%) (HEK-293T; [9]): 53% | Population Normal (%) (HEK-293T; [9]): 84% | Population Pyknosed Nuclei (%) (HEK-293T; [9]): 38% | Population Tubulin-Different-Phenotype (%) (HEK-293T; [9]): 44% | Total Cell Count (HEK-293T; [9]): 415 | Population Apoptotic (%) (HEK-293T; [10]): 19% | Population Fragmented Nuclei (%) (HEK-293T; [10]): 6% | Population Healthy Nuclei (%) (HEK-293T; [10]): 77% | Population Hoechst High Intensity Objects (%) (HEK-293T; [10]): 4% | Population Membrane Permeable-Phenotype (%) (HEK-293T; [10]): 15% | Population Mitochondria Different-Phenotype (%) (HEK-293T; [10]): 4% | Population Mitotic Cells (%) (HEK-293T; [10]): 80% | Population Normal (%) (HEK-293T; [10]): 95% | Population Pyknosed Nuclei (%) (HEK-293T; [10]): 16% | Population Tubulin-Different-Phenotype (%) (HEK-293T; [10]): 42% | Total Cell Count (HEK-293T; [10]): 356 | Population Apoptotic (%) (HEK-293T; [11]): 53% | Population Fragmented Nuclei (%) (HEK-293T; [11]): 14% | Population Healthy Nuclei (%) (HEK-293T; [11]): 23% | Population Hoechst High Intensity Objects (%) (HEK-293T; [11]): 11% | Population Membrane Permeable-Phenotype (%) (HEK-293T; [11]): 5% | Population Mitochondria Different-Phenotype (%) (HEK-293T; [11]): 78% | Population Mitotic Cells (%) (HEK-293T; [11]): 46% | Population Normal (%) (HEK-293T; [11]): 88% | Population Pyknosed Nuclei (%) (HEK-293T; [11]): 62% | Population Tubulin-Different-Phenotype (%) (HEK-293T; [11]): 100% | Total Cell Count (HEK-293T; [11]): 332 | Population Apoptotic (%) (HEK-293T; [12]): 63% | Population Fragmented Nuclei (%) (HEK-293T; [12]): 6% | Population Healthy Nuclei (%) (HEK-293T; [12]): 42% | Population Hoechst High Intensity Objects (%) (HEK-293T; [12]): 7% | Population Membrane Permeable-Phenotype (%) (HEK-293T; [12]): 17% | Population Mitochondria Different-Phenotype (%) (HEK-293T; [12]): 65% | Population Mitotic Cells (%) (HEK-293T; [12]): 36% | Population Normal (%) (HEK-293T; [12]): 92% | Population Pyknosed Nuclei (%) (HEK-293T; [12]): 50% | Population Tubulin-Different-Phenotype (%) (HEK-293T; [12]): 98% | Total Cell Count (HEK-293T; [12]): 204
